These results are taken from ChEMBL document CHEMBL1127027, “Synthesis and structure-activity relationships of naphthalene-substituted derivatives of the allylamine antimycotic terbinafine” (1993).

In assay [1] the test system is Aspergillus fumigatus. Description: Tested in vitro for minimum inhibitory concentration against Aspergillus fumigatus. The format is functional. In short, it runs like this:
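Broth macrodilution in glass tubes with Sabouraud's dextrose broth (pH 6.5). Compounds were dissolved in DMSO and serially diluted in medium. Inoculum was filamentous fungus harvested by spatula from Kimmig agar cultures grown 21 days at 30 °C. Tubes were incubated 72 h at 30 °C. MIC was the lowest concentration with no macroscopically visible growth.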

The subject of assay [2] is Trichophyton benhamiae. Description: Tested in vitro for minimum inhibitory concentration against Trichophyton mentagrophytes. Type of assay: functional, Arthroderma benhamiae. The gist of the method:
(§1)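 Glass-tube serial dilution in Sabouraud's dextrose broth (pH 6.5), with compounds dissolved in DMSO and diluted in medium. Mycelial inoculum was scraped from 21-day Kimmig agar cultures grown at 30 °C. Incubation was 7 days at 30 °C. MIC was the lowest concentration giving no macroscopically detectable growth.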

For assay [3], the system named is Microsporum canis. Description: Tested in vitro for minimum inhibitory concentration against Microsporum canis. Type of assay: functional. In short, it runs like this:
as §1

The test system of assay [4] is Candida albicans. Description: Tested in vitro for minimum inhibitory concentration against Candida albicans 9. The format is functional. The gist of the method:
(§2)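 Yeasts were tested by tube dilution in malt extract broth (pH 4.8), with DMSO-dissolved compounds serially diluted in the broth. Blastospores came from yeast nitrogen base cultures shaken at 37 °C for about 30 h. After 48 h at 30 °C, MIC was read as the lowest concentration without macroscopic growth.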

For assay [5], the system named is Candida albicans. Description: Tested in vitro for minimum inhibitory concentration against Candida albicans 124. Type of assay: functional. In short, it runs like this: as §2
For assay [6], the system named is Sporothrix schenckii. Description: Tested in vitro for minimum inhibitory concentration against Sporothrix schenck ii. The format is functional. In short, it runs like this: as §1
Assay [7] relates to Candida parapsilosis. Description: Tested in vitro for minimum inhibitory concentration against Candida parapsilosis 39. Type of assay: functional. To be noted: Lodderomyces parapsilosis. The gist of the method:
as §2

The structures appear in SMILES notation. Values after ≈ are worked out from the molar mass of the structure shown.

As usually defined, the MIC is the smallest concentration in the dilution series that meets the test's criterion for growth inhibition.

`CN(C/C=C/C#CC(C)(C)C)Cc1cccc2c(F)cccc12`: the MIC was determined as 0.1 µg/mL (≈ 0.323 µM) in assay [1]; 0.006 µg/mL (≈ 0.0194 µM) in assay [2]; 0.006 µg/mL (≈ 0.0194 µM) in assay [3]; 1.56 µg/mL (≈ 5.04 µM) in assay [4]; 3.13 µg/mL (≈ 10.1 µM) in assay [5]; 0.2 µg/mL (≈ 0.646 µM) in assay [6]. Also, in assay [7], inhibition of growth (MIC) required 0.2 µg/mL (≈ 0.646 µM).

For `CN(C/C=C/C#CC(C)(C)C)Cc1ccc(F)c2ccccc12`, the MIC came to 3.13 µg/mL (≈ 10.1 µM) in assay [1]; 0.01 µg/mL (≈ 0.0323 µM) in assay [2]; 0.01 µg/mL (≈ 0.0323 µM) in assay [3]; 12.5 µg/mL (≈ 40.4 µM) in assay [4]; 25 µg/mL (≈ 80.8 µM) in assay [5]; 0.4 µg/mL (≈ 1.29 µM) in assay [6]. Inhibition of growth in assay [7] (MIC) required 0.8 µg/mL (≈ 2.59 µM).

As for `CN(C/C=C/C#CC(C)(C)C)Cc1cccc2c(Cl)csc12`, the MIC in assay [1] stood at 0.1 µg/mL (≈ 0.301 µM); in assay [2], 0.0015 µg/mL (≈ 0.00452 µM); in assay [3] it was 0.003 µg/mL (≈ 0.00904 µM); in assay [4], 0.4 µg/mL (≈ 1.21 µM); in assay [5], 0.8 µg/mL (≈ 2.41 µM); in assay [6], 0.2 µg/mL (≈ 0.603 µM). Further, the MIC in assay [7] was 0.1 µg/mL (≈ 0.301 µM).

For `CN(C/C=C/C#CC(C)(C)C)Cc1cc(C#N)cc2ccccc12`, the MIC in assay [1] is over 200 µg/mL; in assay [2], 0.05 µg/mL (≈ 0.158 µM); in assay [3], 0.05 µg/mL (≈ 0.158 µM); in assay [4] it was over 200 µg/mL; in assay [5], over 200 µg/mL; in assay [6], over 200 µg/mL. Moreover, 0.4 µg/mL (≈ 1.26 µM) was the least that counted as inhibitory in assay [7] (MIC).

Take `CN(C/C=C/C#CC(C)(C)C)Cc1cc(F)cc2ccccc12`: the MIC in assay [1] turned out to be 0.8 µg/mL (≈ 2.59 µM); in assay [2] it was 0.006 µg/mL (≈ 0.0194 µM); in assay [3], 0.006 µg/mL (≈ 0.0194 µM); in assay [4], 0.8 µg/mL (≈ 2.59 µM); in assay [5], 6.25 µg/mL (≈ 20.2 µM); in assay [6], 0.2 µg/mL (≈ 0.646 µM). It took 0.2 µg/mL (≈ 0.646 µM) to inhibit growth in assay [7] (MIC).

For `CN(C/C=C/C#CC(C)(C)C)Cc1cccc2cc(F)ccc12`, the MIC in assay [1] came out at 6.25 µg/mL (≈ 20.2 µM); in assay [2] it was 0.006 µg/mL (≈ 0.0194 µM); in assay [3] it was 0.006 µg/mL (≈ 0.0194 µM); in assay [4], 6.25 µg/mL (≈ 20.2 µM); in assay [5], 25 µg/mL (≈ 80.8 µM); in assay [6], 0.8 µg/mL (≈ 2.59 µM). Besides, in assay [7], 1.56 µg/mL (≈ 5.04 µM) was the least that counted as inhibitory (MIC).

Turning to `Cc1cccc2c(CN(C)C/C=C/C#CC(C)(C)C)cccc12`, the MIC in assay [1] worked out at 0.8 µg/mL (≈ 2.62 µM); in assay [2], 0.006 µg/mL (≈ 0.0196 µM); in assay [3] it was 0.02 µg/mL (≈ 0.0655 µM); in assay [4] it was 6.25 µg/mL (≈ 20.5 µM); in assay [5], 12.5 µg/mL (≈ 40.9 µM); in assay [6] it was 0.4 µg/mL (≈ 1.31 µM). The same compound came in with an MIC in assay [7] of 1.56 µg/mL (≈ 5.11 µM).

Turning to `CN(C/C=C/C#CC(C)(C)C)Cc1cccc2c(Cl)cccc12`, the MIC was 0.1 µg/mL (≈ 0.307 µM) in assay [1]; 0.003 µg/mL (≈ 0.00921 µM) in assay [2]; 0.006 µg/mL (≈ 0.0184 µM) in assay [3]; 0.8 µg/mL (≈ 2.45 µM) in assay [4]; 1.56 µg/mL (≈ 4.79 µM) in assay [5]; 0.4 µg/mL (≈ 1.23 µM) in assay [6]. The same compound displayed an MIC in assay [7] of 0.2 µg/mL (≈ 0.614 µM).

Turning to `Cc1ccc2cccc(CN(C)C/C=C/C#CC(C)(C)C)c2c1`, the MIC worked out at 1.56 µg/mL (≈ 5.11 µM) in assay [1]; 0.01 µg/mL (≈ 0.0327 µM) in assay [2]; 0.05 µg/mL (≈ 0.164 µM) in assay [3]; 25 µg/mL (≈ 81.8 µM) in assay [4]; 50 µg/mL (≈ 164 µM) in assay [5]; 0.4 µg/mL (≈ 1.31 µM) in assay [6]. Also, the lowest concentration to inhibit growth in assay [7] (MIC) was 0.8 µg/mL (≈ 2.62 µM).

Turning to `CN(C/C=C/C#CC(C)(C)C)Cc1cccc2ccccc12` [TERBINAFINE], the MIC in assay [1] worked out at 0.8 µg/mL (≈ 2.75 µM); in assay [2], 0.003 µg/mL (≈ 0.0103 µM); in assay [3], 0.006 µg/mL (≈ 0.0206 µM); in assay [4], 6.25 µg/mL (≈ 21.4 µM); in assay [5] it was 25 µg/mL (≈ 85.8 µM); in assay [6], 0.4 µg/mL (≈ 1.37 µM). In addition, in assay [7], the lowest concentration to inhibit growth (MIC) was 0.8 µg/mL (≈ 2.75 µM).

Take `CN(C/C=C/C#CC(C)(C)C)Cc1cccc2c(F)cc(F)cc12`: the MIC in assay [1] was determined as 0.1 µg/mL (≈ 0.305 µM); in assay [2] it was 0.003 µg/mL (≈ 0.00916 µM); in assay [3], 0.003 µg/mL (≈ 0.00916 µM); in assay [4] it was 0.8 µg/mL (≈ 2.44 µM); in assay [5], 1.56 µg/mL (≈ 4.76 µM); in assay [6], 0.1 µg/mL (≈ 0.305 µM). Moreover, the MIC in assay [7] is 0.1 µg/mL (≈ 0.305 µM).

Turning to `CN(C/C=C/C#CC(C)(C)C)Cc1cccc2ccc(Cl)cc12`, the MIC in assay [1] was 1.56 µg/mL (≈ 4.79 µM); in assay [2], 0.02 µg/mL (≈ 0.0614 µM); in assay [3], 0.02 µg/mL (≈ 0.0614 µM); in assay [4], 3.13 µg/mL (≈ 9.6 µM); in assay [5] it was 12.5 µg/mL (≈ 38.4 µM); in assay [6] it was 0.4 µg/mL (≈ 1.23 µM). In assay [7], this compound gave an MIC of 0.4 µg/mL (≈ 1.23 µM).

As to `CN(C/C=C/C#CC(C)(C)C)Cc1cccc2ccc(F)cc12`, the MIC in assay [1] was 0.4 µg/mL (≈ 1.29 µM); in assay [2] it was 0.006 µg/mL (≈ 0.0194 µM); in assay [3], 0.006 µg/mL (≈ 0.0194 µM); in assay [4] it was 3.13 µg/mL (≈ 10.1 µM); in assay [5], 12.5 µg/mL (≈ 40.4 µM); in assay [6], 0.4 µg/mL (≈ 1.29 µM). Moreover, in assay [7], the MIC is 0.4 µg/mL (≈ 1.29 µM).

In the case of `Cc1cc(CN(C)C/C=C/C#CC(C)(C)C)c2ccccc2c1`, the MIC amounted to 3.13 µg/mL (≈ 10.2 µM) in assay [1]; 0.01 µg/mL (≈ 0.0327 µM) in assay [2]; 0.02 µg/mL (≈ 0.0655 µM) in assay [3]; 50 µg/mL (≈ 164 µM) in assay [4]; 50 µg/mL (≈ 164 µM) in assay [5]; 0.2 µg/mL (≈ 0.655 µM) in assay [6]. The same compound came in with an MIC in assay [7] of 1.56 µg/mL (≈ 5.11 µM).

Turning to `CN(C/C=C/C#CC(C)(C)C)Cc1cccc2c(Br)cccc12`, the MIC in assay [1] stood at 1.56 µg/mL (≈ 4.21 µM); in assay [2] it was 0.006 µg/mL (≈ 0.0162 µM); in assay [3], 0.01 µg/mL (≈ 0.027 µM); in assay [4], 1.56 µg/mL (≈ 4.21 µM); in assay [5], 3.13 µg/mL (≈ 8.45 µM); in assay [6], 0.1 µg/mL (≈ 0.27 µM). Besides, in assay [7], the MIC came to 0.8 µg/mL (≈ 2.16 µM).

As for `CN(C/C=C/C#CC(C)(C)C)Cc1ccc(C#N)c2ccccc12`, the MIC in assay [1] was over 200 µg/mL; in assay [2], 0.2 µg/mL (≈ 0.632 µM); in assay [3], 0.1 µg/mL (≈ 0.316 µM); in assay [4], over 200 µg/mL; in assay [5], over 200 µg/mL; in assay [6], over 200 µg/mL. This compound gave an MIC in assay [7] of 12.5 µg/mL (≈ 39.5 µM).

In the case of `Cc1ccc(CN(C)C/C=C/C#CC(C)(C)C)c2ccccc12`, the MIC in assay [1] is over 200 µg/mL; in assay [2], 0.02 µg/mL (≈ 0.0655 µM); in assay [3] it was 0.05 µg/mL (≈ 0.164 µM); in assay [4] it was 25 µg/mL (≈ 81.8 µM); in assay [5], 50 µg/mL (≈ 164 µM); in assay [6], 0.8 µg/mL (≈ 2.62 µM). The compound also yielded an MIC in assay [7] of 3.13 µg/mL (≈ 10.2 µM).

Regarding `CN(C/C=C/C#CC(C)(C)C)Cc1cccc2c(C#N)cccc12`, the MIC in assay [1] is over 200 µg/mL; in assay [2] it was 0.2 µg/mL (≈ 0.632 µM); in assay [3] it was 0.4 µg/mL (≈ 1.26 µM); in assay [4], over 200 µg/mL; in assay [5], over 200 µg/mL; in assay [6], 6.25 µg/mL (≈ 19.8 µM). Besides, inhibition of growth in assay [7] (MIC) required 3.13 µg/mL (≈ 9.89 µM).

As to `Cc1ccc2c(CN(C)C/C=C/C#CC(C)(C)C)cccc2c1`, the MIC in assay [1] was over 200 µg/mL; in assay [2], 0.01 µg/mL (≈ 0.0327 µM); in assay [3], 0.05 µg/mL (≈ 0.164 µM); in assay [4], 12.5 µg/mL (≈ 40.9 µM); in assay [5], 25 µg/mL (≈ 81.8 µM); in assay [6], 0.4 µg/mL (≈ 1.31 µM). The compound also displayed an MIC in assay [7] of 0.8 µg/mL (≈ 2.62 µM).
